# Results pooled from the literature.
# Each line is one published result; the experiments were not run side by side.
# Target: Wee1-like protein kinase 2 (WEE2, Homo sapiens, UniProt P0C1S8)
Compound,test,setting,remaining binding [%]
c1cncc(-c2cccc(Nc3nccc(NC4CCCCC4)n3)c2)c1,"binding, competition with immobilised ligand",10 µM,100
C[C@@H]1CCN(c2nccc(-c3cnn4ncccc34)n2)C1,binding,1 µM,87
Cc1cc(-n2nc(Cc3cc(F)cc(C(F)(F)F)c3)nc2C)ccc1C(N)=O,"cell-free assay, competition with immobilised ligand",1 µM,100
CN(C)c1nccc(-c2cnn3ncccc23)n1,binding,1 µM,100
O=C(c1ccc(Nc2nccc(-c3cc4ccccc4s3)n2)cc1)N1CCC(N2CCCC2)CC1,"binding, competition with immobilised ligand",1 µM,65
CN(C)c1ncc(F)c(-c2cnn3ncccc23)n1,binding,1 µM,98
COc1cnc(Nc2cccc(S(N)(=O)=O)c2)nc1N1CCN(c2ccccc2)C(=O)C1,"binding, competition with immobilised ligand",1 µM,100
O=C(NCc1ncc(C(F)(F)F)cc1Cl)c1ccc2c(c1)C1(CCS(=O)(=O)CC1)[C@H](C1CC1)N2S(=O)(=O)c1ccc(F)cc1,"cell-free assay, competition with immobilised ligand",1 µM,100
O=C(Nc1c[nH]nc1C(=O)NC1CCNCC1)c1cc(F)cc(F)c1,"binding, competition with immobilised ligand",1 µM,100
COc1ccnn2ncc(-c3ccnc(N(C)C)n3)c12,binding,1 µM,96
O=C(c1ccc(Nc2ncc(Cl)c(-c3cc4ccccc4s3)n2)cc1)N1CCC(N2CCCC2)CC1,"binding, competition with immobilised ligand",1 µM,27
CN(c1nccc(-c2cnn3ncccc23)n1)C1CC1,binding,1 µM,100
CCc1ccccc1C(=O)Nc1n[nH]c2c(C)c(F)c(C3C(C#N)=C(C)N(C)C(C)=C3C#N)cc12,"cell-free assay, competition with immobilised ligand",1 µM,82
COc1cnc(Nc2cccc(S(N)(=O)=O)c2)nc1N1CCN(c2ccccc2)CC1,"binding, competition with immobilised ligand",1 µM,96
O=C(NCCCN1CCOCC1)c1ccc(Nc2nccc(-c3cc4ccccc4s3)n2)cc1,"binding, competition with immobilised ligand",1 µM,86
O=C(Nc1cnc(Oc2ccc(F)cc2)nc1)N1CCc2ncccc2[C@@H]1c1ccc(F)cc1,"cell-free assay, competition with immobilised ligand",1 µM,95
N[C@@H]1CCN(c2nccc(-c3cnn4ncccc34)n2)C1,binding,1 µM,100
CNCc1ccccc1-c1csc([C@@H](C)Nc2nc(C)nc3cc(OC)c(OC)cc23)c1,"cell-free assay, competition with immobilised ligand",1 µM,100
COc1ncc2cc3ccccc3nc2c1C#N,"cell-free assay, competition with immobilised ligand",5 µM,100
COc1cccc(CNC(=O)c2nc3scc(COCc4ccc(C(=O)O)cc4)c3c(=O)[nH]2)c1,"cell-free assay, competition with immobilised ligand",1 µM,96.9
C=CC(=O)N1CCC(C(=O)NCC(=O)N2CCN(c3nc(-c4cnc(N)nc4C(F)F)nc(N4CCOCC4)n3)CC2)CC1,"binding, competition with immobilised ligand",1 µM,100
